Source: PubChem (Broad Institute)
ERAP1 inh – human ERAP1 aminopeptidase inhibitors, primary screen, biochemical, single point, plate reader | Endoplasmic reticulum aminopeptidase 1 (Homo sapiens), Q9NZ08 | recombinant ERAP1, Leu-AMC fluorescence, 60 min | inhibition, % at 10.7 µM | actives 0.15% (n = 340,000) | AID 652197, 2013;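 active = mean replicate inhibition of at least 30%, or all replicates individually reaching that 30% level; inactive = mean below 30% and not every replicate reaching it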;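 note: 0% = neutral control wells and 100% = L-leucinethiol positive control wells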
rRNA inh HTS – reduced GFP signal of wild-type E. coli, primary screen, bacterial rRNA inhibitor project, GFP/RFP fluorescence, OD600, single point | actives 1.6% (n = 350,000) | GFP signal change (wild-type ribosome), % (concentration not given with the values) | E. coli WT GFP vs humanized-ribosome RFP mutants, 24 h; hits give low values; DMSO median 0, no signal -100;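 active = significant combined selectivity score with lowered wild-type GFP, culture density cut under 30%, mutant RFP and density less affected; inactive = any of these conditions unmet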
F508del corr – F508del CFTR correction, initial screen, CFBE line, single point; CFBE cells, YFP halide quenching; stimulated with forskolin plus potentiator P3; % fluorescence drop versus neutral controls; activity (quench increase), % at 7.58 µM; actives 0.36% (n = 350,000); AID 720511, 2013;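 active = mean added fluorescence quench of at least 8% versus neutral control, with both replicates also reaching 8%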;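 note: cells transiently co-express mutant CFTR-F508del with the halide-sensitive YFP; corrector assay measuring rescue of mutant channel to the surface after 24 h compound exposure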
S100A4 MyoIIA – inhibitors of S100A4-myosin IIA peptide binding, primary screen, biochemical, fluorescence polarization, TAMRA-MyoIIA peptide. Protein S100-A4 (Homo sapiens), P26447. inhibition, % at 10.7 µM. actives 0.14% (n = 360,000). AID 652163, 2013;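 active = mean inhibition of at least 70% across replicates, with every replicate also reaching that level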
Target sequence (P26447 whole entry, looked up): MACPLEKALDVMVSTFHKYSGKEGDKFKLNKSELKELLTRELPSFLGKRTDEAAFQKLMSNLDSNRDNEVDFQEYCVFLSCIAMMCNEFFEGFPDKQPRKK
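incubation = readout 5 min after mixing, signal stable up to 60 min | system = S100A4 monomer protein | buffer or medium = HEPES pH 7.2 with CaCl2, KCl, NaCl, DTT, Triton | benchmarks = neutral control DMSO, positive control TFP | also added = fluorescent myosin IIA peptide, 5 nM | compound dosing = one concentration per compound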
SIRT5 inh – SIRT5 desuccinylase inhibitors, primary screen, biochemical, fluorescence imaging, single point, set 5; NAD-dependent protein deacylase sirtuin-5, mitochondrial (Homo sapiens), Q9NXA8; Purified SirT5, succinyl-peptide AMC, trypsin-coupled fluorescence; inhibition, % at 15 µM; actives 1.1% (n = 330,000); AID 652115, 2013; in the data active = inhibition above about 15%
Target sequence (Q9NXA8 whole entry, looked up): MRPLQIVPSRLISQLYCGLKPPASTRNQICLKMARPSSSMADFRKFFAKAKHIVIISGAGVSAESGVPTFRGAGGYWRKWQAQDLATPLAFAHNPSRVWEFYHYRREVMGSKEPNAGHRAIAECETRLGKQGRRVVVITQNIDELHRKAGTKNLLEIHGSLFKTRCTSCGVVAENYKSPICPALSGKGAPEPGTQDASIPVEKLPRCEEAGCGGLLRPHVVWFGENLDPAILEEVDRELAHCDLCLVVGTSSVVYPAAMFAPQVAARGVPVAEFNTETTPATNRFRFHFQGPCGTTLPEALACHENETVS
* marks the source's active call; other numbers are inactive results; . = no result shown. An excerpt weighted towards active compounds, which were near 3.1% of everything screened.

SMILES	ERAP1 inh	rRNA inh HTS	F508del corr	S100A4 MyoIIA	SIRT5 inh
CC(=O)/C(=N/Nc1ccccc1[N+](=O)[O-])N1CCCc2ccccc21	.	-28*	1	1	1
CCC(=O)Nc1ccc2c(c1)OC[C@@H](C)N(C(=O)Cc1ccccn1)C[C@@H](C)[C@H](OC)CN(C)C2=O	1	1	0	1	-4
COc1ccc(N2C(=O)c3n[nH]c(C)c3C2c2ccc(F)cc2)cc1 (stereo unspecified)	1	-32*	2	-8	0
CCC1=Nc2cc(C(=O)NCC3CCCO3)ccc2Sc2ccc(Br)cc21 (stereo unspecified)	2	-4	4	-3	9
CN1CCC(=O)N([C@H](CSc2ccccc2)c2ccccc2)CC1	3	3	3	-2	.
COc1ccc2c3c([nH]c2c1)[C@@H](CO)N(C(=O)c1cccc(F)c1)CC31CN(C(=O)c2ccccc2)C1	-2	-4	-2	4	.
CCCCCCCCCCCCCCCC[n+]1cccc(C(=O)N(CC)CC)c1	68*	-64	5	-3	-4
O=C(CSc1nc2ccccc2s1)Nc1ccc2c(c1)OCO2	11	-28*	1	1	-1
O=[N+]([O-])c1ccccc1/C=C/C=N/n1c(-c2ccccc2F)n[nH]c1=S	4	-21*	1	-3	0
S=C(NCc1ccccc1)NCc1ccccn1	0	17	1	-35	-4
C[C@H](CO)N1C[C@H](C)[C@H](CN(C)S(=O)(=O)CC(F)(F)F)OCc2ccccc2-c2ccccc2C1=O	-1	-2	-1	4	13
COc1ccc(-c2nc(CN3CCN(Cc4cccc(Cl)c4)CC3)c(C)o2)cc1	0	-33*	2	0	0
N#C/C(=N\Nc1cccc(F)c1)C(=O)C1CC1	-6	-25*	-2	35	-4
Cc1cccc(C)c1NC(=O)CN(C)C(=O)c1ccccc1SCC(=O)N1CCCC1	-1	5	1	-5	16*
CN1c2ccc(-c3ccc(C#N)cc3)cc2[C@H]2[C@H](CCN2S(=O)(=O)c2cccc(F)c2)[C@H]1CO	-1	0	15*	0	-7
COCC(=O)Nc1ccc2c(c1)OC[C@@H](C)N(C(=O)c1ccccn1)C[C@H](C)[C@@H](OC)CN(C)C2=O	.	2	1	.	.
CC(=O)NCCc1nc2ccccc2n1CCOc1cccc(C)c1	.	-28*	0	-5	-5
CCOc1ccc2nc(NC(=O)CSc3nc4cccnc4n3C)sc2c1	6	3	.	-1	-6
COc1ccccc1N1CCN(C(=O)c2ccc3noc(-c4ccccc4)c3c2)CC1	0	-13*	-3	0	.
O=C(CSc1cccc[n+]1[O-])Nc1cccc(Oc2ccccc2)c1	3	-36	3	-3	-2
C[C@H]1CN([C@@H](C)CO)C(=O)c2cccc(NS(=O)(=O)c3ccccc3)c2O[C@@H]1CN(C)Cc1ccc(-c2ccccc2)cc1	-6	1	1	4	2
C[C@@H]1CN([C@@H](C)CO)C(=O)c2cc(-c3cncnc3)cnc2O[C@@H]1CN(C)Cc1ccc(Oc2ccccc2)cc1	3	-6	2	13	-4
CC(C)(C)OC(=O)CNC(=O)c1nc[nH]c1C(=O)NCc1ccc(CNC(=O)OC(C)(C)C)cc1	3	-8	-1	-2	-3
Cc1ccccc1-c1cnc2c(c1)C(=O)N([C@@H](C)CO)C[C@@H](C)[C@@H](CN(C)C(=O)c1cccnc1)O2	-3	-2	3	-1	8
COc1cccc(NC(=O)N(C)C[C@H]2Oc3cc(-c4ccccc4OC)ccc3S(=O)(=O)N([C@H](C)CO)C[C@H]2C)c1	-2	-6	-2	2	3
SMILES	ERAP1 inh	rRNA inh HTS	F508del corr	S100A4 MyoIIA	SIRT5 inh
Cc1cccc(NC(=O)Nc2ccc(Cl)c(Cl)c2)n1	-5	-26*	4	3	-2
O=C(CC1CC1)N1CC2(C1)[C@H](c1ccccc1)[C@@H](CO)N2Cc1ccc(F)cc1	-2	3	-2	10	1
COC(=O)C(CC(=O)c1ccc(Cl)cc1)c1ccccc1 (stereo unspecified)	-1	-1	0	-2	0
Cc1noc(C)c1S(=O)(=O)N(C)C[C@@H]1Oc2c(NC(=O)c3ccc(-c4nccs4)cc3)cccc2C(=O)N([C@@H](C)CO)C[C@@H]1C	0	-1	0	8	2
C[C@@H]1CN([C@@H](C)CO)S(=O)(=O)c2ccc(C#Cc3ccncc3)cc2O[C@H]1CN(C)S(=O)(=O)c1ccc(F)cc1	-6	-2	2	-1	2
CCCC(=O)N1CC2(CCN(C(=O)NC(C)C)CC2)c2c(n(C)c3cc(OC)ccc23)[C@H]1CO	.	-4	2	.	.
O=C(NC1CCC1)[C@H]1[C@H](CO)[C@H]2Cn3c(ccc(-c4ccc(F)cc4)c3=O)[C@@H]1N2Cc1cocn1	0	-2	0	16	-25
CCCC#Cc1ccc2c(c1)O[C@@H](CN(C)C(=O)c1ccccc1F)[C@@H](C)CN([C@@H](C)CO)S2(=O)=O	4	-5	2	-4	17*
CCc1c(C)nc2ncnn2c1NCCc1ccc(OC)cc1	-1	-27*	11*	5	-7
COc1cc(-c2nc3ccccc3c(=O)n2N)cc(OC)c1OC	-2	10	-3	-4	4
CC(=O)c1ccc(NC(=O)COC(=O)c2c3c(nc4ccccc24)/C(=C\c2cccs2)CCC3)cc1	-2	2	9.1*	-6	2
C[C@@H]1CN([C@@H](C)CO)C(=O)Cc2cc(NS(=O)(=O)c3cccs3)ccc2O[C@H]1CN(C)CC1CCCCC1	7	0	-5	36	15*
Cc1cc2cc(CNC(=O)c3ccc(C)c([N+](=O)[O-])c3)ccc2[nH]1	3	14	0	12	-2
CS(=O)(=O)Nc1ccc2c(c1)[C@H]1C[C@@H](CC(=O)N3CCCCC3)O[C@@H](CO)[C@H]1O2	.	2	-1	.	.
